SR-BI DiI-HDL act: SR-BI HDL lipid transfer activation. AID 504775. hit rate 0.096% among 320,000. CHO ldlA[mSR-BI] cells, DiI-HDL uptake fluorescence, 3 h; 100 = double the neutral-control signal. activation, % at 12.5 µM;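 active means mean replicate activation of at least 60% and every replicate at or above 60%; inconclusive means mean or all-replicate condition met, but not both; inactive means mean below 60% and not all replicates reaching 60%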;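 further: 0% = median plate neutral-control signal and 100% = twice that signal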
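system = CHO ldlA[mSR-BI] cells, LDL receptor-null, SR-BI overexpressing | medium = Ham's F12 with 0.5% BSA, HEPES 25 mM, pH 7.4 | probe or stimulus = DiI-HDL 10 µg/mL | compound dosing = single-point compound dose | incubation = compound exposure 3 h, 37 °C | technique = DiI fluorescence, bottom read | read-out = cell-associated DiI fluorescence as measure of HDL uptake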
Neddyl block: blocks human cullin neddylation. P61081+Q13564. TR-FRET cullin neddylation, biochemical. inhibition, % at 25 µM. hit rate 0.58% among 360,000. AID 651699; in the data active means inhibition above about 36%
UBC13 inh: blocks human UBC13 polyubiquitin chain formation | P61088 | hit rate 0.47% among 330,000 | AID 485273 | TR-FRET | inhibition, % at 20 µM; in the data active means inhibition above about 45%, passing the limit was not always enough; inconclusive means no clear call, values can overlap the other calls
SR-BI DiI inh: blocks mouse SR-BI lipid uptake from DiI-HDL | Q61009 | ldlA[mSR-BI] CHO cells, DiI-HDL uptake fluorescence, 3 h | inhibition, % at 12.5 µM | hit rate 0.96% among 320,000;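 active means mean replicate inhibition of at least 70% and a set share of replicates each scoring 70 or more; inconclusive means meets just one of the two criteria; inactive means fails both criteria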;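 further: 0% = median of neutral control wells and 100% = median of positive control wells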
Target sequence (Q61009 whole entry, looked up): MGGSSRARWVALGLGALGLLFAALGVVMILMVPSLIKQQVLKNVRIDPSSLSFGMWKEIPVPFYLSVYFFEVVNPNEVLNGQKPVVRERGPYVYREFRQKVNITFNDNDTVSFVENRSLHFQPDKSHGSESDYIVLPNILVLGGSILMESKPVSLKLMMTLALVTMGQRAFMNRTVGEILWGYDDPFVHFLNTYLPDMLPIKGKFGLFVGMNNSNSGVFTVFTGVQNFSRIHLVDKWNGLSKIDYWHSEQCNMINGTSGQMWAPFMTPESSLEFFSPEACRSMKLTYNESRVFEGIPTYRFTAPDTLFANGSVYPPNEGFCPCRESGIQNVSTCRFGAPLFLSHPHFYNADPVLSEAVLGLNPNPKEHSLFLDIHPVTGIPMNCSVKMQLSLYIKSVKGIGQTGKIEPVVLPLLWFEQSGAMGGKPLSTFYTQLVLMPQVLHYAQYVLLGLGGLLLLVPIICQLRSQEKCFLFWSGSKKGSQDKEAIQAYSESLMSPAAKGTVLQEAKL
* marks the source's active call; other numbers are inactive results. An excerpt weighted towards active compounds, which were near 1.9% of everything screened.

`CCCOc1ccc(-c2c(C(=O)N/N=C/c3cccs3)nnn2-c2nonc2N)cc1` gave SR-BI DiI-HDL act -73, Neddyl block -17, UBC13 inh -7 and SR-BI DiI inh 73*.
`OC(c1ccc(F)c(F)c1)c1nc(-c2cnc3ccccc3c2)cs1` (stereo not given) gave Neddyl block -30.
Screening Cc1ccc(Cn2cc(CN3CC(N4CCN(CCO)CC4)CS3(=O)=O)nn2)cc1 (stereo not given) returned Neddyl block 5.
For CCOCC(=O)Nc1ccc(S(=O)(=O)Nc2nccs2)cc1 the results were SR-BI DiI-HDL act 8, Neddyl block 8, UBC13 inh -2 and SR-BI DiI inh -8.
`COc1ccc(OC)c(NC=C2C(=O)OC(C)(C)OC2=O)c1` gave SR-BI DiI-HDL act -13, Neddyl block 4, UBC13 inh -11 and SR-BI DiI inh 13.
Screening COc1ccc(-c2nc(NC(=O)C3CC(=O)N(c4ccc5c(c4)OCCO5)C3)sc2C)cc1 (stereo not given) returned SR-BI DiI-HDL act -74, Neddyl block -61, UBC13 inh 3 and SR-BI DiI inh 74*.
Screening S=c1[nH]c2cnc(Cl)nc2[nH]1 returned SR-BI DiI-HDL act 6, Neddyl block 3 and SR-BI DiI inh -6.
Screening Cc1cc(C)cc(-c2nnc(SCC(=O)NCC3CCCO3)o2)c1 (stereo not given) returned SR-BI DiI-HDL act -9, Neddyl block -19 and SR-BI DiI inh 9.
For Oc1ccc(Cl)cc1C1=NNC(c2ccc(Cl)cc2)C1 (stereo not given) the results were SR-BI DiI-HDL act -84, Neddyl block 9, UBC13 inh -7 and SR-BI DiI inh 84*.
Cc1c(/C=N\NC(=O)C2COc3ccccc3O2)c2ccccc2n1C (stereo not given) was read as SR-BI DiI-HDL act -12, Neddyl block 9 and SR-BI DiI inh 12.
COc1ccc(COc2cc(-c3cccc(OC)c3)nc3ccc(NC(C)=O)cc23)cc1 was read as SR-BI DiI-HDL act -33, Neddyl block 15, UBC13 inh 16 and SR-BI DiI inh 33.
`Cc1cc(-c2ccccc2)[nH]c(=O)c1C#N` gave SR-BI DiI-HDL act 11, Neddyl block 50*, UBC13 inh 12 and SR-BI DiI inh -11.
`CCn1c(NC(=O)c2cccc(Cn3cc(Cl)cn3)c2)nc2ccccc21` gave SR-BI DiI-HDL act -93, Neddyl block -178, UBC13 inh 6 and SR-BI DiI inh 93*.
CCCCCCN1C[C@H](n2cc(C3CC3)nn2)[C@@H](O)C[C@@H]1c1ccc(OC)cc1 was read as Neddyl block 0.
`CCCCn1c(=NC(C)=O)c(C#N)cc2c(=O)n3cccc(C)c3nc21` gave SR-BI DiI-HDL act 9, UBC13 inh 19 and SR-BI DiI inh -9.
For O=S(=O)(c1cccc(COc2ccc(Cl)cc2Cl)c1)N1CCOCC1 the results were SR-BI DiI-HDL act -72, Neddyl block 6, UBC13 inh 2 and SR-BI DiI inh 72*.
Screening COc1cccc(/C=N/NC(=O)c2nc(-c3ccccc3)cc(-c3ccccc3)n2)c1O returned SR-BI DiI-HDL act -106, Neddyl block -3, UBC13 inh -32 and SR-BI DiI inh 106*.
`NC(=O)c1cc(S(=O)(=O)N2CCCC2)ccc1OCCOc1ccccc1` gave SR-BI DiI-HDL act -9, Neddyl block 10, UBC13 inh -11 and SR-BI DiI inh 9.
COc1ccc(S(=O)(=O)/N=C2/C=CC(=O)C(C)=C2C)cc1 was read as SR-BI DiI-HDL act -12, Neddyl block -4, UBC13 inh -14 and SR-BI DiI inh 12.
For CCc1c(C)nc2cc(-c3ccc(OC)c(OC)c3)nn2c1NCC1CC1 the results were SR-BI DiI-HDL act -89, UBC13 inh 17 and SR-BI DiI inh 89*.
For CCN1/C(=C\c2ccc3cc(C)ccc3[n+]2CC)Sc2cc(C)c(C)cc21 the results were SR-BI DiI-HDL act -85, Neddyl block -248 and SR-BI DiI inh 85*.
For COc1ccc(C(=O)N/C(=C\c2cn(S(=O)(=O)N(C)C)c3ccccc23)C(=O)N2CCN(C)CC2)cc1OC the results were Neddyl block 0.
Cc1ccc(NC(=O)c2ccc(=O)[nH]c2)cc1S(=O)(=O)N1CCCCCC1 was read as SR-BI DiI-HDL act -80, Neddyl block 7, UBC13 inh -12 and SR-BI DiI inh 80*.
COc1ccc(NC(=O)CS(=O)CC(=O)Nc2ccc(OC)c(OC)c2)cc1 (stereo not given) was read as SR-BI DiI-HDL act -14, Neddyl block 4, UBC13 inh -10 and SR-BI DiI inh 14.
CCOC(=O)N1CCN(Cc2nc(N)nc(Nc3ccc(C)cc3C)n2)CC1 was read as SR-BI DiI-HDL act 3, Neddyl block 5, UBC13 inh 5 and SR-BI DiI inh -3.
`COc1cccc(-n2nnnc2SCC(=O)NCc2ccc3c(c2)OCO3)c1` gave SR-BI DiI-HDL act 0, Neddyl block 1, UBC13 inh -8 and SR-BI DiI inh 0.
For O=C(NC1CCCN(Cc2ccc(Cl)cc2)C1)c1cnc2ccccn2c1=O (stereo not given) the results were SR-BI DiI-HDL act 3, Neddyl block 41*, UBC13 inh 0 and SR-BI DiI inh -3.
Cc1ccc(-c2nc(SC(C)C(=O)NC3CC3)n[nH]2)cc1 (stereo not given) was read as Neddyl block 3.
Cc1ccccc1-c1cc2nc(Oc3cccc(F)c3)n(C)c(=O)c2s1 was read as Neddyl block -56.
Screening COc1ccc(C(=O)N2CCCc3ccccc32)cc1OC returned SR-BI DiI-HDL act -83, Neddyl block -2 and SR-BI DiI inh 83*.
COc1cccc(/C=C2\Sc3ccc(C(=O)NCc4cccnc4)cc3N(C)C2=O)c1 was read as Neddyl block 20 and UBC13 inh 3.
For CCNC(=O)COC(=O)c1cc(-c2ccc(OC)cc2)nc2ccccc12 the results were SR-BI DiI-HDL act -1, Neddyl block 57*, UBC13 inh 11 and SR-BI DiI inh 1.
Cc1ccc(C(=O)Nc2cccc(S(=O)(=O)N3CCOCC3)c2)cc1[N+](=O)[O-] was read as SR-BI DiI-HDL act -77, Neddyl block -11, UBC13 inh 6 and SR-BI DiI inh 77*.
Screening CCc1nc2ccc(C(=O)NCCN3CCNC3=O)cn2c1N(CCC(C)C)CCN(C)C returned Neddyl block -3.
Screening CC1CCc2c(nc3ncnn3c2NCCc2ccccc2F)C1 (stereo not given) returned SR-BI DiI-HDL act -73, Neddyl block -5, UBC13 inh 6 and SR-BI DiI inh 73*.
`CCCC(=O)N1c2ccccc2C(=C2SC(C(=O)OC)=C(C(=O)OC)S2)C(=S)C1(C)C` gave SR-BI DiI-HDL act -82, Neddyl block -35, UBC13 inh -98 and SR-BI DiI inh 82*.
O=C(/C=C/c1ccc(F)cc1)Nc1cccc(S(=O)(=O)N2CCOCC2)c1 was read as SR-BI DiI-HDL act -74, Neddyl block -16, UBC13 inh -8 and SR-BI DiI inh 74*.
